IMP-1 inhibitor: IMP-1 metallo-beta-lactamase inhibitors, primary screen, biochemical, epi-absorbance readout, Pseudomonas aeruginosa enzyme; hit rate 0.45% among 290,000; metallo-beta-lactamase IMP-1 (Pseudomonas aeruginosa); AID 1556, 2009; inhibition, % at 5.6 µM; purified IMP-1, nitrocefin hydrolysis, epi-absorbance fluorescence;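 active = inhibition above the mean plus 3 SD of all compounds in the same screening run, cut at about 4.5% in these data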
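System: Purified recombinant IMP-1 metallo-beta-lactamase enzyme | Measured by: Fluorescence quenching readout, ex 480/em 530 nm | Replication: Singlicate | Incubation: 15 min preincubation plus 25 min reaction at 25 °C | Evaluation: Percent inhibition from optical density relative to buffer-blank wells | Benchmarks: DMSO with and without IMP-1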
NALP3 yeast inh: NALP3 inflammasome inhibitors in reconstituted yeast, primary screen, luminescence, uHTS; Yeast reconstituted NLRP3/ASC/caspase-1, beta-gal luminescence, 24 h; inhibition, % at 10 µM; hit rate 0.39% among 330,000;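 active = inhibition of 50% or more; inactive = inhibition below 50%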
PolyA inhibitor: polyadenylation inhibitors in yeast reporter cells, primary screen, luminescence, S. cerevisiae. hit rate 0.02% among 300,000. S. cerevisiae SKY197-pL101 polyadenylation reporter, beta-gal luminescence; efflux-impaired pdr1/pdr3 knockout yeast; score 100 = 6 SD above DMSO. activity score, % at 12 µM;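 active = lowest replicate activity score at least 50, where 100 means six control SD above control mean; inconclusive = lowest score under 50 but half or more replicates reach 50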;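 note: yeast exposed to compound for 9 h at 30 °C; higher score means more reporter readthrough which indicates perturbed polyadenylation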
NALP1 yeast inh: NALP1 inflammasome inhibitors in reconstituted yeast, colorimetric, S. cerevisiae, triplicate retest; inhibition, % at 10 µM; S. cerevisiae NALP1/ASC/caspase-1 growth, X-gal OD620, 72 h; hit rate 0.61% among 280,000; AID 2071, 2009; in the data active = inhibition mostly above about 24%, no sharp cut-off; inactive = mostly below about 32%
VIM-2 inh: VIM-2 metallo-beta-lactamase inhibitors, primary screen, biochemical, epi-absorbance readout, Pseudomonas aeruginosa enzyme; purified VIM-2, nitrocefin hydrolysis, epi-absorbance fluorescence; inhibition, % at 5.6 µM; hit rate 0.89% among 290,000; AID 1527, 2009;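 active = inhibition above the mean of all tested compounds plus 3 SD, cutoff set per screening run, cut at about 7.5% in these data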;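 note: red hydrolysis product quenches plate fluorescence so inhibitors raise well fluorescence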
Mot1-301 SUMO: yeast Mot1-301 growth rescue at high temperature, primary screen, SUMOylation pathway inhibitor project, S. cerevisiae, ATP luminescence, 38.5C. growth rescue, % at 18.8 µM. hit rate 1% among 320,000. S. cerevisiae Mot1-301 growth rescue; percent above DMSO median, 100 means doubled;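 active = every valid replicate shows activation above 250% relative to neutral control wells; inactive = the rest, any valid replicate at or below 250%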
Yeast Mot1 SUMO: growth restoration of Mot1-301 yeast on galactose, dose response, SUMO pathway inhibitor project, whole organism, S. cerevisiae, ATP luminescence, cherry-picked samples; shares compounds with Mot1-301 SUMO; S. cerevisiae Mot1-301 galactose growth, 24 h; -100 = growth of slx-deleted rescue strain; growth activity, percent, % at 42 µM; 2,300 tested, under 10 active;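 active = Signal drops as the depositor expects, and the fitted half-maximal dose is no more than ten times the top valid tested dose; inconclusive = Poor fit, or a flat curve whose signal drops by 30% to 70%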;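 note: more negative values mean stronger growth rescue toward the control strain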
Of the large screens only hits and unclear results are named; the others gave an inactive call (follow-up assays come after a bar, where shown). This is a sample that favours compounds with a hit; in the whole collection about 2.9% have one here.

Cc1[nH]nc2c1C(c1cccs1)C1=C(CCCC1=O)N2 (stereo unspecified)	none
C[C@@]12C(=O)Nc3ccc(F)cc3C(=O)N1[C@H]1c3ccccc3OC[C@@H]1[C@@H]2c1ccccc1	Mot1-301 SUMO active (no result: IMP-1 inhibitor, PolyA inhibitor, NALP1 yeast inh, VIM-2 inh) | Yeast Mot1 SUMO inactive
Cc1snc(SCC(=O)c2ccc(F)cc2)c1C#N	none
COCCn1c(=O)[nH]c(=O)c2cc(C(=O)c3cc(Cl)ccc3O)cnc21	Mot1-301 SUMO 837.6 | Yeast Mot1 SUMO inactive
Cc1ccc(N(CC(=O)NCCc2ccc(Cl)cc2)S(=O)(=O)c2c(C)noc2C)cc1	Mot1-301 SUMO 509.9 | Yeast Mot1 SUMO inactive
CN(C(=O)Cn1nnc(-c2ccccc2)n1)C1CCS(=O)(=O)C1 (stereo unspecified)	none (no result: IMP-1 inhibitor, NALP1 yeast inh, VIM-2 inh)
Cc1n[nH]c(=S)n1-c1ccc(Cl)cc1	none
O=C(Nc1ccc(Cl)cc1)N1CCC(c2nc(-c3ccc(F)cc3)no2)CC1	Mot1-301 SUMO active | Yeast Mot1 SUMO inactive
CCn1c(CSCc2ccc(F)cc2)nnc1SCC(=O)NCc1ccccc1	Mot1-301 SUMO 924 | Yeast Mot1 SUMO inactive
CS(=O)(=O)Nc1ccc(C2=NN(C(=O)c3ccco3)C(c3ccc(F)cc3)C2)cc1 (stereo unspecified)	none
COc1ccc(C(=O)NCCSc2ccc(C)cc2)cc1	Mot1-301 SUMO 470 | Yeast Mot1 SUMO inactive
Cc1ccc(NC(=O)CSc2ncccn2)cc1S(=O)(=O)N1CCCCC1	none (no result: IMP-1 inhibitor, NALP1 yeast inh, VIM-2 inh)
CCCN1CCN(C(=O)C2CCN(S(=O)(=O)c3ccc4c(c3)NC(=O)C(C)S4)CC2)CC1 (stereo unspecified)	none
COc1cc(C(=O)N2CCc3ccccc32)c([N+](=O)[O-])cc1OC	none
O=C(NCc1ccccn1)C1Nc2ccc(C(F)(F)F)cc2C2C=CCC12 (stereo unspecified)	Mot1-301 SUMO 561.7 (no result: IMP-1 inhibitor, NALP1 yeast inh, VIM-2 inh) | Yeast Mot1 SUMO inactive
C[C@@]12C(=O)Nc3cc(Cl)ccc3C(=O)N1[C@H]1c3ccccc3OC[C@@H]1[C@@H]2c1ccccc1	Mot1-301 SUMO 454 (no result: IMP-1 inhibitor, PolyA inhibitor, NALP1 yeast inh, VIM-2 inh) | Yeast Mot1 SUMO inactive
Cc1cc(C)c(N)c(C(=O)O)c1	none
CCn1c(=O)c(CCC(=O)NCC2CCCO2)c(C)c2c(C)nn(-c3ccccc3)c21 (stereo unspecified)	none
CC1CCN(CCCCOc2cccc(Br)c2)CC1	Mot1-301 SUMO 372.9 | Yeast Mot1 SUMO inactive
COc1ccc(C)cc1S(=O)(=O)N1CCN(C(=O)c2ncoc2-c2cccc(F)c2)CC1	none
CCOC(=O)c1c(-c2ccccc2)oc2ccc(OCC)cc12	none
OC(COCc1cccs1)CN1CCCCCC1 (stereo unspecified)	Mot1-301 SUMO active | Yeast Mot1 SUMO inactive
CCc1cccc(NS(=O)(=O)c2c(C)nc3sc(CC)nn3c2=O)c1	none (no result: PolyA inhibitor)
O=C(CCN1CCOCC1)NNC(=O)Nc1cccc(C(F)(F)F)c1	none
CC1CC(=O)Nc2ccccc2N1C(=O)CN1CCN(c2ccccc2)CC1 (stereo unspecified)	none
Cc1ccc(SCC(=O)O/N=C(\N)c2cccc([N+](=O)[O-])c2)cc1	Mot1-301 SUMO active | Yeast Mot1 SUMO inactive
Cc1ccc(CSCCNC(=O)c2ccc(NS(C)(=O)=O)cc2)cc1	Mot1-301 SUMO 453 | Yeast Mot1 SUMO inactive
Cc1ccc(-c2csc3ncnc(SCC(=O)NCC4CCCO4)c23)cc1 (stereo unspecified)	none (no result: IMP-1 inhibitor, PolyA inhibitor, NALP1 yeast inh, VIM-2 inh)
On1c(-c2ccccc2Cl)nc2ncccc21	Mot1-301 SUMO 498 | Yeast Mot1 SUMO inactive
COc1cccc(C2/C(=C(/O)c3ccccc3)C(=O)C(=O)N2Cc2ccco2)c1 (stereo unspecified)	Mot1-301 SUMO 497 | Yeast Mot1 SUMO inactive
CCc1cc(C(=O)N(Cc2ccccc2)c2c(N)n(CCOC)c(=O)[nH]c2=O)sc1C	PolyA inhibitor inconclusive (no result: IMP-1 inhibitor, NALP1 yeast inh, VIM-2 inh)
CCN(C[C@H]1N[C@@](CC)(C(=O)OC)[C@H]2C(=O)N(Cc3ccccc3)C(=O)[C@@H]12)C(=O)c1ccc(F)cc1	none (no result: IMP-1 inhibitor, PolyA inhibitor, NALP1 yeast inh, VIM-2 inh)
CC1(C)Oc2ccc3ccc(=O)oc3c2/C(=C/Nc2ccc(O)cc2)C1=O	Mot1-301 SUMO 983.5 | Yeast Mot1 SUMO inactive
Cc1ccc(-c2nn(-c3ccccc3)cc2C(=O)N2CCN(c3ccccn3)CC2)cc1	Mot1-301 SUMO 596.2 | Yeast Mot1 SUMO inactive
COc1cccc(/C=N/NC(=S)Nc2cccc(S(=O)(=O)N(C)C)c2)c1	none (no result: NALP1 yeast inh)
COc1ccc(OC)c2c1sc(=NC(=O)C1COc3ccccc3O1)n2C (stereo unspecified)	none (no result: NALP1 yeast inh)
Cc1ccc(S(=O)(=O)NCC(=O)OCC(=O)c2cccs2)cc1	none
Cc1cc(/C=N/NC(=O)c2ccsc2)c(C)n1-c1cnccn1	Mot1-301 SUMO 555 | Yeast Mot1 SUMO inactive
O=C(c1cnn2c(C(F)(F)F)cc(-c3ccccc3)nc12)N1CCCCC1c1cccnc1 (stereo unspecified)	none
CCOc1cc(NC(=O)c2cccs2)c(OCC)cc1NC(=O)CCC(=O)NCCN1CCOCC1	Mot1-301 SUMO 388 | Yeast Mot1 SUMO inactive
Cc1ccc(CNC(=O)C2CCCN(S(=O)(=O)c3cccc4nonc34)C2)cc1 (stereo unspecified)	none
COc1ccc2c(c1)c(CC(=O)OCC(N)=O)c(C)n2C(=O)c1ccc(Cl)cc1	Mot1-301 SUMO 674 (no result: NALP1 yeast inh) | Yeast Mot1 SUMO inactive
O=C(CSc1nnc(-c2cccs2)n1-c1ccccc1)c1ccc2c(c1)OCCO2	Mot1-301 SUMO active (no result: IMP-1 inhibitor, VIM-2 inh) | Yeast Mot1 SUMO inactive
COc1ccc(C2C3=C(CC(C)(C)CC3=O)Nc3n[nH]c(C)c32)cc1 (stereo unspecified)	Mot1-301 SUMO 365.2 | Yeast Mot1 SUMO inactive
CCc1nn(CC(=O)N2CCCCCC2)c(=O)c2cc3ccccc3n12	none
O=C1CC(=O)C(n2cncn2)C(c2ccc(Cl)cc2Cl)C1 (stereo unspecified)	Mot1-301 SUMO active | Yeast Mot1 SUMO inactive
COc1ccc(C2/C(=C(/O)c3ccc4c(c3)CC(C)O4)C(=O)C(=O)N2CCCN2CCOCC2)cc1 (stereo unspecified)	none
C[C@@H]1NC(=O)N(c2ccc(F)cc2)C1=O	none
